Measurements taken from ChEMBL document CHEMBL5724801, “EUbOPEN Chemogenomics Library - Multiplex” (2024).
Where “and” joins values, the source holds several entries; their conditions need not be identical. Equal values may be shown once.

Tests used:
Fibroblast = assay: Multiplex assay against human fibroblast; format: toxicity, cell-based
Summary of the method: (§1)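 Cells stained live at seeding with Hoechst33342, BioTracker Green Microtubule Cytoskeleton Dye, MitoTracker Red and Annexin V Alexa Fluor 680 were imaged on a CQ1 microscope at 37°C and 5% CO2 after compound addition. Their classification by CellPathfinder machine-learning gating ran from Hoechst high-intensity objects versus normal cells, to healthy, pyknosed or fragmented nuclei among normal cells, to mitotic or apoptotic among pyknosed cells. Tubulin, mitochondrial-mass and membrane-permeability phenotypes are per cents of healthy-nucleus cells.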

U2OS = assay: Multiplex assay against U2OS; format: toxicity, cell-based; settings: human; summary of the method: as §1
[1] = 12 h, 1 µM, compound concentration 1 uM
[2] = 12 h, 10 µM, compound concentration 10 uM
[3] = 24 h, 1 µM, compound concentration 1 uM
[4] = 24 h, 10 µM, compound concentration 10 uM
[5] = 48 h, 1 µM, compound concentration 1 uM
[6] = 48 h, 10 µM, compound concentration 10 uM

C[C@@H]1CC(=O)Nc2cccc(-c3ccc4c(c3)c(-c3cnn(C)c3)nn4C)c2N1
Population Apoptotic (%) (Fibroblast; [1]): 38%
Population Fragmented Nuclei (%) (Fibroblast; [1]): 20% and 26%
Population Healthy Nuclei (%) (Fibroblast; [1]): 63% and 47%
Population Hoechst High Intensity Objects (%) (Fibroblast; [1]): 1% and 5%
Population Membrane Permeable-Phenotype (%) (Fibroblast; [1]): 0% and 8%
Population Mitochondria Different-Phenotype (%) (Fibroblast; [1]): 4% and 12%
Population Mitotic Cells (%) (Fibroblast; [1]): 61%
Population Normal (%) (Fibroblast; [1]): 98% and 94%
Population Pyknosed Nuclei (%) (Fibroblast; [1]): 15% and 26%
Population Tubulin-Different-Phenotype (%) (Fibroblast; [1]): 31% and 51%
Total Cell Count (Fibroblast; [1]): 115 and 105
Population Apoptotic (%) (Fibroblast; [2]): 40% and 30%
Population Fragmented Nuclei (%) (Fibroblast; [2]): 17% and 11%
Population Healthy Nuclei (%) (Fibroblast; [2]): 65% and 58%
Population Hoechst High Intensity Objects (%) (Fibroblast; [2]): 5% and 6%
Population Membrane Permeable-Phenotype (%) (Fibroblast; [2]): 1% and 7%
Population Mitotic Cells (%) (Fibroblast; [2]): 59% and 69%
Population Normal (%) (Fibroblast; [2]): 94% and 93%
Population Pyknosed Nuclei (%) (Fibroblast; [2]): 17% and 30%
Population Tubulin-Different-Phenotype (%) (Fibroblast; [2]): 63% and 68%
Total Cell Count (Fibroblast; [2]): 161 and 126
Population Apoptotic (%) (Fibroblast; [3]): 57% and 35%
Population Fragmented Nuclei (%) (Fibroblast; [3]): 16% and 29%
Population Healthy Nuclei (%) (Fibroblast; [3]): 67% and 50%
Population Hoechst High Intensity Objects (%) (Fibroblast; [3]): 2% and 7%
Population Membrane Permeable-Phenotype (%) (Fibroblast; [3]): 2% and 11%
Population Mitochondria Different-Phenotype (%) (Fibroblast; [3]): 5% and 9%
Population Mitotic Cells (%) (Fibroblast; [3]): 42% and 65%
Population Normal (%) (Fibroblast; [3]): 97% and 92%
Population Pyknosed Nuclei (%) (Fibroblast; [3]): 15% and 19%
Population Tubulin-Different-Phenotype (%) (Fibroblast; [3]): 33% and 60%
Total Cell Count (Fibroblast; [3]): 122 and 112
Population Apoptotic (%) (Fibroblast; [4]): 75% and 42%
Population Fragmented Nuclei (%) (Fibroblast; [4]): 19% and 13%
Population Healthy Nuclei (%) (Fibroblast; [4]): 69% and 57%
Population Hoechst High Intensity Objects (%) (Fibroblast; [4]): 10% and 5%
Population Membrane Permeable-Phenotype (%) (Fibroblast; [4]): 0% and 1%
Population Mitotic Cells (%) (Fibroblast; [4]): 25% and 57%
Population Normal (%) (Fibroblast; [4]): 89% and 94%
Population Pyknosed Nuclei (%) (Fibroblast; [4]): 11% and 29%
Population Tubulin-Different-Phenotype (%) (Fibroblast; [4]): 66% and 76%
Total Cell Count (Fibroblast; [4]): 158 and 119
Population Apoptotic (%) (Fibroblast; [5]): 50% and 30%
Population Fragmented Nuclei (%) (Fibroblast; [5]): 25% and 36%
Population Healthy Nuclei (%) (Fibroblast; [5]): 60% and 50%
Population Hoechst High Intensity Objects (%) (Fibroblast; [5]): 5% and 2%
Population Mitochondria Different-Phenotype (%) (Fibroblast; [5]): 6% and 8%
Population Mitotic Cells (%) (Fibroblast; [5]): 50% and 69%
Population Normal (%) (Fibroblast; [5]): 94% and 97%
Population Pyknosed Nuclei (%) (Fibroblast; [5]): 14% and 13%
Population Tubulin-Different-Phenotype (%) (Fibroblast; [5]): 21% and 60%
Total Cell Count (Fibroblast; [5]): 114 and 102
Population Apoptotic (%) (Fibroblast; [6]): 92% and 60%
Population Fragmented Nuclei (%) (Fibroblast; [6]): 17%
Population Healthy Nuclei (%) (Fibroblast; [6]): 73% and 62%
Population Hoechst High Intensity Objects (%) (Fibroblast; [6]): 3% and 4%
Population Membrane Permeable-Phenotype (%) (Fibroblast; [6]): 0% and 6%
Population Normal (%) (Fibroblast; [6]): 96% and 95%
Population Pyknosed Nuclei (%) (Fibroblast; [6]): 8% and 19%
Population Tubulin-Different-Phenotype (%) (Fibroblast; [6]): 68% and 69%
Total Cell Count (Fibroblast; [6]): 162 and 122
Population Apoptotic (%) (U2OS; [1]): 92% and 88%
Population Fragmented Nuclei (%) (U2OS; [1]): 20% and 16%
Population Healthy Nuclei (%) (U2OS; [1]): 73% and 75%
Population Hoechst High Intensity Objects (%) (U2OS; [1]): 1%
Population Membrane Permeable-Phenotype (%) (U2OS; [1]): 7% and 5%
Population Mitochondria Different-Phenotype (%) (U2OS; [1]): 4% and 2%
Population Mitotic Cells (%) (U2OS; [1]): 7% and 11%
Population Normal (%) (U2OS; [1]): 98%
Population Pyknosed Nuclei (%) (U2OS; [1]): 6% and 7%
Population Tubulin-Different-Phenotype (%) (U2OS; [1]): 6% and 2%
Total Cell Count (U2OS; [1]): 233 and 116
Population Apoptotic (%) (U2OS; [2]): 86% and 33%
Population Fragmented Nuclei (%) (U2OS; [2]): 29% and 21%
Population Healthy Nuclei (%) (U2OS; [2]): 58% and 74%
Population Hoechst High Intensity Objects (%) (U2OS; [2]): 2% and 1%
Population Membrane Permeable-Phenotype (%) (U2OS; [2]): 11% and 7%
Population Mitochondria Different-Phenotype (%) (U2OS; [2]): 11% and 7%
Population Normal (%) (U2OS; [2]): 97% and 98%
Population Pyknosed Nuclei (%) (U2OS; [2]): 12% and 4%
Population Tubulin-Different-Phenotype (%) (U2OS; [2]): 8%
Population Apoptotic (%) (U2OS; [3]): 95% and 100%
Population Fragmented Nuclei (%) (U2OS; [3]): 20% and 22%
Population Healthy Nuclei (%) (U2OS; [3]): 71% and 74%
Population Hoechst High Intensity Objects (%) (U2OS; [3]): 2% and 1%
Population Membrane Permeable-Phenotype (%) (U2OS; [3]): 5% and 1%
Population Mitochondria Different-Phenotype (%) (U2OS; [3]): 2% and 1%
Population Mitotic Cells (%) (U2OS; [3]): 4% and 0%
Population Normal (%) (U2OS; [3]): 97% and 98%
Population Pyknosed Nuclei (%) (U2OS; [3]): 7% and 4%
Population Tubulin-Different-Phenotype (%) (U2OS; [3]): 2% and 0%
Total Cell Count (U2OS; [3]): 294 and 152
Population Apoptotic (%) (U2OS; [4]): 90% and 83%
Population Fragmented Nuclei (%) (U2OS; [4]): 24% and 15%
Population Healthy Nuclei (%) (U2OS; [4]): 63% and 78%
